From ChEMBL document CHEMBL5357072, “Structural Modification of Noscapine via Photoredox/Nickel Dual Catalysis for the Discovery of S-Phase Arresting Agents” (ACS Med Chem Lett, 2024)

Columns and labels:
Assay type in all cases: functional
Settings in all cases: read-out: GI
NB-4 = assay: Antiproliferative activity against human NB4 cells assessed as cell growth inhibition at 10 uM incubated for 48 hrs by CCK8 assay relative to control
Outline: (§1)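 Single-concentration screen of six cancer cell lines. Cells were exposed to 10 μM compound and growth was measured by CCK-8 assay. Results are reported as inhibition rate at 10 μM.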

HeLa = assay: Antiproliferative activity against human HeLa cells assessed as cell growth inhibition at 10 uM incubated for 48 hrs by CCK8 assay relative to control; outline: as §1
A549 = assay: Antiproliferative activity against human A549 cells assessed as cell growth inhibition at 10 uM incubated for 48 hrs by CCK8 assay relative to control; outline: as §1
MOLM-13 = assay: Antiproliferative activity against human MOLM-13 cells assessed as cell growth inhibition at 10 uM incubated for 48 hrs by CCK8 assay relative to control; outline: as §1
JeKo-1 = assay: Antiproliferative activity against human JeKo-1 cells assessed as cell growth inhibition at 10 uM incubated for 48 hrs by CCK8 assay relative to control; outline: as §1
U-251 = assay: Antiproliferative activity against human U-251 cells assessed as cell growth inhibition at 10 uM incubated for 48 hrs by CCK8 assay relative to control; outline: as §1

Molecule `COc1ccc2c(c1OC)C(=O)O[C@@H]2[C@H]1c2c(c(CCNC(=O)OC(C)(C)C)c3c(c2OC)OCO3)CCN1C(=O)OC(C)(C)C` has an inhibition of growth at 10 µM (NB-4) of 29.9%, an inhibition of growth at 10 µM (HeLa) of under 5% and an inhibition of growth at 10 µM (A549) of under 5%. For the same molecule, the inhibition of growth at 10 µM (MOLM-13) was 43.5%, the inhibition of growth at 10 µM (JeKo-1) was 14% and the inhibition of growth at 10 µM (U-251) was under 5%.

Work on `COc1ccc2c(c1OC)C(=O)O[C@@H]2[C@H]1c2c(c(CCCC(F)(F)F)c3c(c2OC)OCO3)CCN1C(=O)OC(C)(C)C` yielded an inhibition of growth at 10 µM (NB-4) of 31.5%, an inhibition of growth at 10 µM (HeLa) of under 5% and an inhibition of growth at 10 µM (A549) of under 5%. It also gave an inhibition of growth at 10 µM (MOLM-13) of 36%, an inhibition of growth at 10 µM (JeKo-1) of 25.6% and an inhibition of growth at 10 µM (U-251) of under 5%.

Work on `COc1ccc2c(c1OC)C(=O)O[C@@H]2[C@H]1c2c(c(C3CCOCC3)c3c(c2OC)OCO3)CCN1C(=O)OC(C)(C)C` yielded an inhibition of growth at 10 µM (NB-4) of 4.36%, an inhibition of growth at 10 µM (HeLa) of under 5% and an inhibition of growth at 10 µM (A549) of under 5%. The inhibition of growth at 10 µM (MOLM-13) was 36.8%, the inhibition of growth at 10 µM (JeKo-1) was 12% and the inhibition of growth at 10 µM (U-251) was under 5%.

For `COc1ccc2c(c1OC)C(=O)O[C@@H]2[C@H]1c2c(c(CC3CCCCC3)c3c(c2OC)OCO3)CCN1C(=O)OC(C)(C)C`, the inhibition of growth at 10 µM (NB-4) was under 5%, the inhibition of growth at 10 µM (HeLa) was under 5% and the inhibition of growth at 10 µM (A549) was under 5%. For the same molecule, the inhibition of growth at 10 µM (MOLM-13) was 29.3%, the inhibition of growth at 10 µM (JeKo-1) was under 5% and the inhibition of growth at 10 µM (U-251) was under 5%.

For `COc1ccc2c(c1OC)C(=O)O[C@@H]2[C@H]1c2c(c(CC3CCOCC3)c3c(c2OC)OCO3)CCN1C(=O)OC(C)(C)C`, the inhibition of growth at 10 µM (NB-4) was 4.77%, the inhibition of growth at 10 µM (HeLa) was 23% and the inhibition of growth at 10 µM (A549) was under 5%. It also gave an inhibition of growth at 10 µM (MOLM-13) of 48.4%, an inhibition of growth at 10 µM (JeKo-1) of 20.4% and an inhibition of growth at 10 µM (U-251) of 13.2%.

`COc1ccc2c(c1OC)C(=O)O[C@@H]2[C@H]1c2c(c(CC3CCCC3)c3c(c2OC)OCO3)CCN1C(=O)OC(C)(C)C` was tested, and the inhibition of growth at 10 µM (NB-4) was 20.8%, the inhibition of growth at 10 µM (HeLa) was under 5% and the inhibition of growth at 10 µM (A549) was under 5%. The inhibition of growth at 10 µM (MOLM-13) was 51.3%, the inhibition of growth at 10 µM (JeKo-1) was 6.68% and the inhibition of growth at 10 µM (U-251) was 12%.

With `COCCCc1c2c(c(OC)c3c1OCO3)[C@H]([C@H]1OC(=O)c3c1ccc(OC)c3OC)N(C(=O)OC(C)(C)C)CC2` the inhibition of growth at 10 µM (NB-4) was 27.2%, the inhibition of growth at 10 µM (HeLa) was under 5% and the inhibition of growth at 10 µM (A549) was under 5%. It also gave an inhibition of growth at 10 µM (MOLM-13) of 30.4%, an inhibition of growth at 10 µM (JeKo-1) of 23.3% and an inhibition of growth at 10 µM (U-251) of under 5%.

`COc1ccc2c(c1OC)C(=O)O[C@@H]2[C@H]1c2c(c(C3CCC(C)(C)CC3)c3c(c2OC)OCO3)CCN1C(=O)OC(C)(C)C` showed an inhibition of growth at 10 µM (NB-4) of 29.6%, an inhibition of growth at 10 µM (HeLa) of under 5% and an inhibition of growth at 10 µM (A549) of under 5%. The inhibition of growth at 10 µM (MOLM-13) was 47.6%, the inhibition of growth at 10 µM (JeKo-1) was 7.49% and the inhibition of growth at 10 µM (U-251) was under 5%.

`COc1ccc2c(c1OC)C(=O)O[C@@H]2[C@H]1c2c(c(C3CCC3)c3c(c2OC)OCO3)CCN1C(=O)OC(C)(C)C` was tested, and the inhibition of growth at 10 µM (NB-4) was 13.5%, the inhibition of growth at 10 µM (HeLa) was under 5% and the inhibition of growth at 10 µM (A549) was under 5%. It also gave an inhibition of growth at 10 µM (MOLM-13) of 40.4%, an inhibition of growth at 10 µM (JeKo-1) of under 5% and an inhibition of growth at 10 µM (U-251) of under 5%.

Work on `COc1ccc2c(c1OC)C(=O)O[C@@H]2[C@H]1c2c(c(C3CCCCC3)c3c(c2OC)OCO3)CCN1C(=O)OC(C)(C)C` yielded an inhibition of growth at 10 µM (NB-4) of 6.53%, an inhibition of growth at 10 µM (HeLa) of under 5% and an inhibition of growth at 10 µM (A549) of under 5%. The inhibition of growth at 10 µM (MOLM-13) was 46.1%, the inhibition of growth at 10 µM (JeKo-1) was under 5% and the inhibition of growth at 10 µM (U-251) was under 5%.

With `Nc1ccn([C@@H]2O[C@H](CO)[C@@H](O)C2(F)F)c(=O)n1` [GEMCITABINE] the inhibition of growth at 10 µM (NB-4) was 95.7%, the inhibition of growth at 10 µM (HeLa) was 61.4% and the inhibition of growth at 10 µM (A549) was 62.3%. It also gave an inhibition of growth at 10 µM (MOLM-13) of 74.1%, an inhibition of growth at 10 µM (JeKo-1) of 65.2% and an inhibition of growth at 10 µM (U-251) of 69.7%.

Work on `COc1ccc2c(c1OC)C(=O)O[C@@H]2[C@H]1c2c(c(CC3CCC3)c3c(c2OC)OCO3)CCN1C(=O)OC(C)(C)C` yielded an inhibition of growth at 10 µM (NB-4) of 8.8%, an inhibition of growth at 10 µM (HeLa) of under 5% and an inhibition of growth at 10 µM (A549) of under 5%. For the same molecule, the inhibition of growth at 10 µM (MOLM-13) was 53.1%, the inhibition of growth at 10 µM (JeKo-1) was 6.67% and the inhibition of growth at 10 µM (U-251) was under 5%.
